According to publication PMC3295204 (Journal of Medicinal Chemistry, 2012):

Key:
PC-3 cells = assay: Cell viability; format: cell-based, human; conditions: PC-3, 50 μM, 24 h
[1] = molecular target: T1, progesterone receptor (PR) (Homo sapiens, UniProt P06401); assay: TR-FRET SRC1-4 coactivator displacement from progesterone-PR complex; format: biochemical; conditions: AR vs PR
T1 sequence (P06401 679-933 limits assumed): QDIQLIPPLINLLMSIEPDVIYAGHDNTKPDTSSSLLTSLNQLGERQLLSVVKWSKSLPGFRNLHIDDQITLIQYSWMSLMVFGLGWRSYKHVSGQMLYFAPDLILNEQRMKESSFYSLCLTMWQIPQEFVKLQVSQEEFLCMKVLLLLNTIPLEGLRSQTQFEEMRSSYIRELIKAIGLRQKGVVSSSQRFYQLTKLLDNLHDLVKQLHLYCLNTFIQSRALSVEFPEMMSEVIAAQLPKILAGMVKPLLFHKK
Summary of the method: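 TR-FRET coactivator-recruitment assay with LBD and Tb anti-GST antibody. Agonist was set at its EC80 from a prior agonist-mode run: DHT for AR-LBD (test compound 100 μM–45 nM), progesterone for PR (100–1 μM). Buffer had 1% DMSO, 5 mM DTT and 0.01% Triton X-100; incubation was 2–4 h at RT in the dark. […] Two experiments in triplicate.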

Cell viability [2] = format: cell-based; conditions: human, LNCaP cells (androgen-dependent prostate cancer cell line)
Cell viability [3] = format: cell-based, human; conditions: human, PC-3 cells (androgen-independent prostate cancer cell line)
Cell viability [4] = format: cell-based; conditions: human, PWR-1E cells (normal prostatic epithelia cell line)
LNCaP cells = assay: Hormone-dependent cell proliferation in androgen-deprived LNCaP cells; format: cell-based, human
Summary of the method: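 LNCaP cells were androgen-deprived for 48 h in phenol red-free RPMI with 10% charcoal-stripped FBS. They were seeded at 2 × 10^4 cells/mL in triplicate and treated with test compound ± 0.1 nM DHT (0.1% DMSO final), with a vehicle control. Media and treatments were renewed every second day after two PBS washes. Proliferation was read by AlamarBlue at 5 days. Two independent experiments, SEM n = 6.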

[5] = system: PSA secretion (AR signaling) in LNCaP cells; assay: Secreted PSA ELISA in LNCaP cells; format: cell-based, human
Summary of the method: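 Media were renewed every second day, and supernatants collected at day 5 for human PSA sandwich ELISA: sample 2 h at RT, HRP-conjugate antibody 2 h at RT, TMB 30 min, then 2 N H2SO4 stop. OD 450 minus 540 nm was interpolated from a standard curve. Two experiments, SEM n = 4.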

Structure (SMILES) | cell viability (PC-3 cells) | binding selectivity for AR over PR [1] | viability at 24 h, 50 µM (Cell viability [2]) | viability at 24 h, 50 µM (Cell viability [3]) | viability at 24 h, 50 µM (Cell viability [4]) | tolerability in LNCaP cells (LNCaP cells; 5 days of treatment at 10 and 20 μM) | effect on DHT-treated cell count (LNCaP cells; 5 days, 10 and 20 μM, 0.1 nM DHT) | effect on CPA partial agonist activity (secreted PSA) ([5]; 10 μM, androgen-deprived LNCaP) | effect on DHT-induced PSA secretion ([5]; LNCaP, ELISA) | agonist activity (PSA without hormone stimulation) ([5]; androgen-deprived LNCaP, tested concentrations)
CC(=O)O[C@]1(C(C)=O)CC[C@H]2[C@@H]3C=C(Cl)C4=CC(=O)[C@@H]5C[C@@H]5[C@]4(C)[C@H]3CC[C@@]21C [CPA, cyproterone acetate, reference compound] | minor effect | – | – | – | – | – | – | – | – | –
O=C(N/N=C/c1cc(Br)ccc1O)c1cc2ccccc2cc1O [Compound 4] | – | approximately 2 fold | 50 to 60% | 50 to 60% | 50 to 60% | – | – | – | – | –
COc1cc(/C=N/NC(=O)c2cc3c(ccc4ccccc43)o2)cc(OC)c1O [Compound 5] | – | comparable affinity | – | – | – | well-tolerated | specific reduction in DHT-treated cell count | antagonize CPA partial agonist activity | reduce DHT-induced PSA secretion in a dose–response fashion | no detectable agonist or partial agonist activity
